Here are results for 37 molecules from ChEMBL document CHEMBL1158435, “Identification of a novel inhibitor of JAK2 tyrosine kinase by structure-based virtual screening” (Bioorg Med Chem Lett, 2009).

Activity calls are given as the source filed them. No cut-off for these calls is given here.

The test system of assay [1] is HEL. In words: Growth inhibition of HEL cells harboring Val617Phe mutation in JAK2 at 25 uM after 72 hrs by trypan blue exclusion assay. In kind it is functional. As to conditions: Homo sapiens, read-out: GI. The gist of the method: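 Screening assay of HEL growth inhibition. HEL cells carry JAK2-Val617Phe on both alleles. Each compound was tested at a single final concentration of 25 μM.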

Assay [2] has as its target Proto-oncogene tyrosine-protein kinase Src (Homo sapiens) (UniProt P12931). In words: Inhibition of recombinant pp60c-Src autophosphorylation at 25 uM by Western blotting. The method in brief: (§1)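 Cell-free c-Src kinase assay, with compound tested at 25 μM.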
A general note: A western blot detects proteins with antibodies after separation by electrophoresis.

In assay [3] the test system is Raji. In words: Growth inhibition of human Raji cells possessing […] between c-Myc gene on chromosome 8 and heavy chain locus on chromosome 14 assessed as reduction in cell number at 100 uM after 48 hrs using trypan blue staining by hemocytometry. The assay is classed as functional, cell-based. The gist of the method: (§2)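 Four lines were compared: HEL (JAK2-Val617Phe on both alleles), CMK (JAK3-Ala572Val), Raji (c-Myc/heavy-chain locus translocation) and BSC-40 (green monkey kidney epithelial, SV-40 large T immortalized). Cells were exposed to compound over 10−9 to 10−4 M, and the read-out was cell number.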

Assay [4] concerns the target Tyrosine-protein kinase JAK2 (Homo sapiens, UniProt O60674, V617F). In words: (§3) Inhibition of recombinant JAK2-Val617Phe kinase activity after 30 mins by luminometry. The method in brief: (§4)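 Cell-free kinase assay. Recombinant JAK2-Val617Phe protein (JH1+JH2) was incubated with increasing inhibitor concentrations. After the kinetic reactions, relative kinase inhibition was determined from the residual ATP level in each reaction.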

Assay [5] concerns Tyrosine-protein kinase JAK2 (Homo sapiens), O60674 [V617F]. The assay is described as §3. The method in brief: as §4
Chain of Tyrosine-protein kinase JAK2 (Homo sapiens), O60674 [V617F] (O60674 whole entry V617F): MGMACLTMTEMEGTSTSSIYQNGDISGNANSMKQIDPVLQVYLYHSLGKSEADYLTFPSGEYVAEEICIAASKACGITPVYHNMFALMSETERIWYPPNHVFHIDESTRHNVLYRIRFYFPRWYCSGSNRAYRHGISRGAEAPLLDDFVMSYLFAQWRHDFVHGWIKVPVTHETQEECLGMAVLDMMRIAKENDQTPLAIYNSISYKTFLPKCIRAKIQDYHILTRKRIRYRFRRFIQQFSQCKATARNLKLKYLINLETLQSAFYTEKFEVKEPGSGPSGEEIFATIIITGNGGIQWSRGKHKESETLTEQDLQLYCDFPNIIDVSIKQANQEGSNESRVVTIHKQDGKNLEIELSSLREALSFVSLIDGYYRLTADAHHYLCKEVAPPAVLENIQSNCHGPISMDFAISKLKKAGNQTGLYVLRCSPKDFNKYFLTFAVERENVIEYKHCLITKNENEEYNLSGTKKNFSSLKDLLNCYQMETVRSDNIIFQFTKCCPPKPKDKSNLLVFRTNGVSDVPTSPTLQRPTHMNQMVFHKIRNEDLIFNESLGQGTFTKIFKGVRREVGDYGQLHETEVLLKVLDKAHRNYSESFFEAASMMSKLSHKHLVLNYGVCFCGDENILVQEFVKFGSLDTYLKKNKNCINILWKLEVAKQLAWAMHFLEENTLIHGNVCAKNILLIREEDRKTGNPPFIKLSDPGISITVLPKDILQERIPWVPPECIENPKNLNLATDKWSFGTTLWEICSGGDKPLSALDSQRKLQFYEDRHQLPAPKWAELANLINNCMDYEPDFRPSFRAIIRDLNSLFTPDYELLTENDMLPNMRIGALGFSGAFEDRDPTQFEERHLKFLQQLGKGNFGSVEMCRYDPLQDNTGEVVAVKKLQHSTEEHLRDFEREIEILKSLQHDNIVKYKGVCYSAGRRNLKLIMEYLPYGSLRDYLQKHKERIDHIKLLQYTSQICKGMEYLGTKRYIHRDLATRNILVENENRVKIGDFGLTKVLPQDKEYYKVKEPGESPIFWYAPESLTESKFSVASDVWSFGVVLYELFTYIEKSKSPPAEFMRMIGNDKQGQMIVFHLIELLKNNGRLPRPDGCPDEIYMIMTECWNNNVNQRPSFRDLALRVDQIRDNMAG
Assay [6] deals with CMK. In words: Growth inhibition of human CMK cells harboring Ala572Val mutation in JAK3 assessed as reduction in cell number at 0.001 to 10 uM after 48 hrs using trypan blue staining by hemocytometry. In kind it is functional, cell-based. The method in brief:
as §2

Assay [7] relates to HEL. In words: Reduction in phospho-JAK2 [pYpY1007/1008] level in HEL cells at 25 uM by […]. In kind it is functional, cell-based. As to conditions: Homo sapiens, TDE = time-dependent effect. The gist of the method: (§5)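 HEL cells were treated across varying compound concentrations and exposure times. Phospho-JAK2 protein levels were then measured in the cells.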

In assay [8] the test system is HEL. In words: Growth inhibition of HEL cells harboring Val617Phe mutation in JAK2 assessed as reduction in cell number at 100 uM after 48 hrs using trypan blue staining by hemocytometry. The assay is classed as functional, cell-based. As to conditions: Homo sapiens. The gist of the method:
as §2

The test system of assay [9] is HEL. In words: Reduction in phospho-JAK2 [pYpY1007/1008] level in HEL cells after 48 hrs by […]. The assay is classed as functional, cell-based. As to conditions: Homo sapiens. The gist of the method: as §5
Assay [10] concerns HEL. In words: Growth inhibition of HEL cells harboring Val617Phe mutation in JAK2 assessed as reduction in cell number at 0.001 to 10 uM after 48 hrs using trypan blue staining by hemocytometry. In kind it is functional, cell-based. As to conditions: Homo sapiens. The gist of the method:
as §2

Assay [11] concerns Tyrosine-protein kinase JAK2 (Homo sapiens), O60674 [V617F]. In words: Inhibition of recombinant JAK2-Val617Phe kinase activity at 25 uM after 30 mins by luminometry. The gist of the method:
as §4

Assay [12] concerns CMK. In words: Growth inhibition of human CMK cells harboring Ala572Val mutation in JAK3 assessed as reduction in cell number at 100 uM after 48 hrs using trypan blue staining by hemocytometry. In kind it is functional, cell-based. The gist of the method: as §2
Assay [13] is described as follows: Inhibition of pathological growth of human hematopoietic progenitor cells isolated from polycythemia vera patient assessed as erythroid colony formation at 2.5 uM after 14 days in absence of erythropoietin. The assay is classed as functional. The note with it: 336 h, read-out: GI.
Assay [14] addresses Non-receptor tyrosine-protein kinase TYK2 (Homo sapiens) (UniProt P29597). In words: Inhibition of TYK2 transfected in mouse embryonic fibroblasts at 25 uM by Western blotting. The gist of the method:
(§6)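 TYK2 autophosphorylation was measured within intact cells, with compound present at 25 μM.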

The nature of assay [15]: Inhibition of pathological growth of human hematopoietic progenitor cells isolated from polycythemia vera patient assessed as erythroid colony formation at 2.5 uM after 14 days in absence of erythropoietin. As to conditions: 336 h, read-out: GI.
For assay [16], the system named is Raji. In words: Growth inhibition of human Raji cells possessing […] between c-Myc gene on chromosome 8 and heavy chain locus on chromosome 14 assessed as reduction in cell number at 0.001 to 10 uM after 48 hrs using trypan blue staining by hemocytometry. In kind it is functional, cell-based. The gist of the method: as §2
Assay [17] addresses Proto-oncogene tyrosine-protein kinase Src (Homo sapiens) (UniProt P12931). In words: Inhibition of recombinant pp60c-Src at 25 uM by Western blotting. The method in brief:
as §1

For assay [18], the system named is BSC-40. In words: Growth inhibition of african green monkey BSC40 cells immortalized with SV40 large T antigen assessed as reduction in cell number at 100 uM after 48 hrs using trypan blue staining by hemocytometry. In kind it is functional, cell-based. The note with it: Chlorocebus aethiops. The method in brief:
as §2

In assay [19] the target is Non-receptor tyrosine-protein kinase TYK2 (Homo sapiens) (UniProt P29597). In words: Inhibition of TYK2 autophosphorylation transfected in mouse embryonic fibroblasts at 25 uM by Western blotting. The gist of the method: as §6
Chain of Non-receptor tyrosine-protein kinase TYK2 (Homo sapiens) (P29597 whole entry): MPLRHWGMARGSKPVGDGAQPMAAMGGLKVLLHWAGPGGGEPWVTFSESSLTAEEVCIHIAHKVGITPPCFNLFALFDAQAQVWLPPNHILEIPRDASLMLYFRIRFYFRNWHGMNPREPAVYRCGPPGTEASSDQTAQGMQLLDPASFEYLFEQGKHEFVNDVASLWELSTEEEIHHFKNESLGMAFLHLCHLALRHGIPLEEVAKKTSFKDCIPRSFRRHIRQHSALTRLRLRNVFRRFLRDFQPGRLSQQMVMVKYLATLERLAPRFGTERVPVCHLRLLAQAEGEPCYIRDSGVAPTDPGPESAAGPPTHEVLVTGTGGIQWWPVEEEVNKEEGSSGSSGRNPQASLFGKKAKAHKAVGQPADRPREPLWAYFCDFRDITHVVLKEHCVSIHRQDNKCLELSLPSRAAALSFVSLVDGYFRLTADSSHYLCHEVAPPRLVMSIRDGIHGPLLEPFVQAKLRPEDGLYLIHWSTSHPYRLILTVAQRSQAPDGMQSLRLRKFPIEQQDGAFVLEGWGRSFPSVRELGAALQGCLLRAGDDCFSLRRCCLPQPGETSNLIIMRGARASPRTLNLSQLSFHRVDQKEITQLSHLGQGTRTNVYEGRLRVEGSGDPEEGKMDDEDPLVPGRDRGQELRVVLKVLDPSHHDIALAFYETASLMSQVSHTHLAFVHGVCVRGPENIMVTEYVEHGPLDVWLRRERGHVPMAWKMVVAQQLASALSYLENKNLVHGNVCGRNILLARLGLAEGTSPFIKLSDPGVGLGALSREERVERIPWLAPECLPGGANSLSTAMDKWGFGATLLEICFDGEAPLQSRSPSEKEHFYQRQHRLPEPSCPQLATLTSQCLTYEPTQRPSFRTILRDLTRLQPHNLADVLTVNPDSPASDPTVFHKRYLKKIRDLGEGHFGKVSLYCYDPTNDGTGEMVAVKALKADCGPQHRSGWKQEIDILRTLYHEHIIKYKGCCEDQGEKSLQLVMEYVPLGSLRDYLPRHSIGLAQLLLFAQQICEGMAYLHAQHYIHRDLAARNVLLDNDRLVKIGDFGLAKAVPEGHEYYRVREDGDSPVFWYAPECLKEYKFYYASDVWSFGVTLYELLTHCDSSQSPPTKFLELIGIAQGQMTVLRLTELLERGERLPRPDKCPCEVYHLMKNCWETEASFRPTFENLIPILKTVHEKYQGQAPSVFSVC
For assay [20], the system named is BSC-40. In words: Growth inhibition of african green monkey BSC40 cells immortalized with SV40 large T antigen assessed as reduction in cell number at 0.001 to 10 uM after 48 hrs using trypan blue staining by hemocytometry. The assay is classed as functional, cell-based. As to conditions: Chlorocebus aethiops. The gist of the method: as §2

Chain of Proto-oncogene tyrosine-protein kinase Src (Homo sapiens) (P12931 2-536 limits assumed): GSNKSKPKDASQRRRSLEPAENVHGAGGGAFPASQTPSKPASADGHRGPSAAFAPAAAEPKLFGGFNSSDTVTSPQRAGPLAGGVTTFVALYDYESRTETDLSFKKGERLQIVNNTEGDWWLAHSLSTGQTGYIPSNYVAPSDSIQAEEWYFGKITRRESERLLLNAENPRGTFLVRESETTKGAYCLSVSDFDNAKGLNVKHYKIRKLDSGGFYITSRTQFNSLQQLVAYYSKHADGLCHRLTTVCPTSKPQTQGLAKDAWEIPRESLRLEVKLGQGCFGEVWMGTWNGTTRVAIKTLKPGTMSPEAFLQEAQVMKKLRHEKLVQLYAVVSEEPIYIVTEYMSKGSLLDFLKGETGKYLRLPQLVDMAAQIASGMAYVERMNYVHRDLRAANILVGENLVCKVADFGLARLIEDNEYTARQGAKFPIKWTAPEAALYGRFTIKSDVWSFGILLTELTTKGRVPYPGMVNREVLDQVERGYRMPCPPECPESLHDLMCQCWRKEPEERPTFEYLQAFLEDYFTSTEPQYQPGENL
Chain of Tyrosine-protein kinase JAK2 (O60674 whole entry V617F): as the sequence (O60674 whole entry V617F) above

For `O=[N+]([O-])c1cc(/C=N/NS(=O)(=O)c2cc(Cl)c(Cl)cc2Cl)ccc1Cl`, the inhibition of growth at 25 µM in assay [1] stood at 27%. Turning to `CCCCCCCNC1=C(OCC)C(=O)c2ccccc2C1=O`, the inhibition of growth at 25 µM in assay [1] was found to be 24%.

As to `CCc1c(C#N)c(N)c2c(N)c(C(=O)c3ccccc3)sc2c1C`, the inhibition of growth at 25 µM in [1] stood at 30%. Still for that read-out and setting: with `C/C(CC(=O)c1ccccc1)=N/CCCCC/N=C(\C)CC(=O)c1ccccc1` the figure was 31%. For the molecule `Cc1c(O)c2ccccc2c2c1sc(NCCCN(CCO)CCO)[n+]2C`, in assay [1], the inhibition of growth at 25 µM was 41%.

In the case of `NC(=O)c1cc(NC(=O)c2ccc(C(=O)Nc3cc(C(N)=O)cc(C4=NCCN4)c3)cc2)cc(C2=NCCN2)c1`, the inhibition of growth at 25 µM in assay [1] stood at 10%. In the case of `CC(=O)c1c(O)cc(O)cc1-c1cc(=O)c2c(O)ccc(C(C)=O)c2o1`, in assay [1], the inhibition of growth at 25 µM was found to be 42%. In the case of `C/C(CC(=O)c1ccccc1)=N/CCCC/N=C(/C)CC(=O)c1ccccc1`, the inhibition of growth at 25 µM in assay [1] is 19%. Turning to `O=C(CC(=O)CC(=O)c1ccccc1)CC(=O)c1ccccc1`, in assay [1], the inhibition of growth at 25 µM is 67%. Still for that read-out and setting: the value for `O=C(Nc1ccc(Oc2ccc(NC(=O)Nc3ccc(-c4ccccc4)cc3)cc2)cc1)Nc1ccc(-c2ccccc2)cc1` was 13%.

For orientation: inhibition means the drop in the measured response relative to a control, in per cent. Take `CC(CCc1ccccn1)(CCc1ccccn1)C(=O)c1ccccc1`: the inhibition result in assay [2] was “inactive”. On to `O=P(O)(c1ccc(Cl)cc1)c1ccc(Cl)cc1`, for which, in assay [1], the inhibition of growth at 25 µM stood at 13%.

Turning to `O=C(c1cccc([N+](=O)[O-])c1)c1c(O)oc2ccccc2c1=O`, the inhibition of growth at 25 µM in [1] came out at 40%. With `O=C(Nc1ccccc1)Nc1ccc2ccccc2c1`, the inhibition of growth at 25 µM in assay [1] amounted to 38%. The same measure, in the same setting: with `CCc1[nH]nc(-c2ccc(OC)cc2)c1-c1ccccc1O` the figure was 40%; with `OC1C=C(c2ccccc2)C(c2ccccc2)C(c2ccccc2)C1` (stereo unspecified), 27%. Consider `O=C(CC(=O)c1ccccc1)CC(O)(/C=C/c1ccccc1)c1ccccc1` (stereo unspecified), for which the inhibition of growth at 25 µM in assay [1] is 15%. Still for that read-out and setting: with `O=C(Nc1ccc(Cc2ccc(NC(=O)Nc3cccc(C4=NCCN4)c3)cc2)cc1)Nc1cccc(C2=NCCN2)c1` the figure was 13%; with `CC1=CN=C(NCCCCNC2=NC=C(C)/C(=C3/C=CC=CC3=O)N2)N/C1=C1/C=CC=CC1=O`, 16%. As to `O=C1C=Cc2ccccc2/C1=C/NNS(=O)(=O)c1cc(Cl)c(Cl)cc1Cl`, the inhibition of growth at 25 µM in assay [1] is 51%.

Consider `Nc1ccc(C(=O)Nc2ccc3cc(S(=O)(=O)O)cc(O)c3c2)cc1`, for which the inhibition of growth at 25 µM in assay [1] was 39%. `CC(C)(C)n1nc(-c2ccc(Cl)cc2)c2c(N)ncnc21`: the inhibition result in assay [2] is “Active”.

In the case of `O=C(NCCNCCO)c1cccc(Nc2cc(O)c(O)c3ccccc23)c1`, the inhibition of growth at 25 µM in assay [1] came to 42%. As for `CC(=O)c1cc(Cl)ccc1OCC(O)CNc1ccccc1C(=O)c1ccccc1` (stereo unspecified), the inhibition of growth at 25 µM in assay [1] worked out at 41%. The same measure, in the same setting: with `O=C(/C=C(\O)c1ccc(F)cc1)C(=O)/C=C(\O)c1ccc(F)cc1` the figure was 36%; with `O=C(Nc1cc(Cl)ccc1Cl)Nc1ccc(Cl)cc1C(=O)c1ccccc1`, 24%. Same read-out and setting: with `O/N=C(\c1ccccc1)c1ccc[n+](CCc2ccccc2)c1` the figure was 38%. Same read-out and setting: the value for `O=C(CN1C=C(/C=N/O)C=CC1)C1CCC(C2CCC(C(=O)CN3CCCC(/C=N/O)C3)CC2)CC1` (stereo unspecified) was 8%. Turning to `O=C(/C=C(\C=C\c1ccccc1)c1ccccc1)CC(=O)c1ccccc1`, the inhibition of growth at 25 µM in assay [1] came out at 11%. Still for that read-out and setting: the value for `COc1ccc2nc(NC(=O)Nc3ccc(C)c(NC(=O)Nc4nc5ccc(OC)cc5s4)c3)sc2c1` was 57%; that for `NC(CSSCC(N)C(=O)c1ccccc1)C(=O)c1ccccc1` (stereo unspecified) was 30%. Still for that read-out and setting: the value for `COc1ccc(-c2n[nH]c(=S)c(-c3ccccc3)c2-c2ccccc2)cc1` was 44%; that for `Cc1cc(Cl)ccc1Nc1sc(C(=O)c2cc3cc(Cl)ccc3o2)c(N)c1C#N` was 55%.

By IC50 is commonly meant the point on the concentration scale where inhibition reaches its midpoint. As for `CC/C(=C(/CC)c1ccc(O)c(CN(CC)CC)c1)c1ccc(O)c(CN(CC)CC)c1`, the “growth inhibition (GI)” value in assay [3], in assay [8], in assay [10], in assay [12] and in assay [18] was “Active” throughout. The inhibition of growth at 25 µM in assay [1] is greater than 99%. In addition, in [4], the 50% inhibitory concentration (IC50) stood at 60 nM. Besides, the values for the Activity entry in assay [5], in assay [7] and in assay [9] were “Dose-dependent effect”, “tde” and “Dose-dependent effect”, respectively. Further, the “growth inhibition (GI)” value in assay [6], in assay [16] and in assay [20] was “inactive” in each case. The inhibition in assay [11] is greater than 99%. The inhibition of growth at 2.5 µM in assay [13] and in assay [15] was greater than 50% in each case. The inhibition entry in assay [14], in [17], in assay [2] and in assay [19] was “inactive” throughout. Take `O=C1C=C(NCCCC2CCCN3CCCCC23)C(=O)c2ccccc21` (stereo unspecified): the inhibition of growth at 25 µM in [1] came out at 27%. Still for that read-out and setting: with `CCCCCCCCNC(C(=O)c1ccc(Cl)cc1)c1ccc(Cl)cc1` (stereo unspecified) the figure was 7%; with `O=C1C=Cc2ccccc2/C1=C/N/N=C(\C(=O)c1ccccc1)c1ccccc1`, 27%.
